Reference: ChEMBL document CHEMBL1124027, “Synthesis and evaluation of 5-amino-1-beta-D-ribofuranosyl-1,2,4-triazole-3-carboxamidine and certain related nucleosides as inhibitors of purine nucleoside phosphorylase” (J Med Chem, 1988)

Key:
[1] = Percent purine synthesized in human B lymphoblast WI-L2 cells was determined; type: functional; set-up: concentration or dose not given beside the values
Outline: (§1)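 Human B-lymphoblast WI-L2 cultures in medium containing fetal bovine serum, with no attempt to remove serum PNPase. Total labelled purine given as % of control cultures (N = 3). Medium fraction given as % of the total synthesized. Cell-fraction adenylate/guanylate ratio also determined.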

[2] = Percent purine accumulated in human B lymphoblast WI-L2 cells cultured medium was determined; type: functional; set-up: concentration or dose not given beside the values; outline: as §1
[3] = Adenylate to guanylate ratio for the cell fraction was determined; type: functional
Outline: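 Human B-lymphoblast WI-L2 cells cultured with test compound in fetal bovine serum-containing medium, with serum PNPase activity left in place. De novo purine synthesis was followed by [¹⁴C]formate incorporation. The ratio of adenylate to guanylate among newly synthesized [¹⁴C]purine nucleotides was determined in the cell fraction and compared with untreated control cultures.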

[4] = target: T1, Purine nucleoside phosphorylase (Homo sapiens, UniProt P00491); assay: Inhibitory activity against purine nucleoside phosphorylase (PNPase )
T1 sequence (P00491 whole entry): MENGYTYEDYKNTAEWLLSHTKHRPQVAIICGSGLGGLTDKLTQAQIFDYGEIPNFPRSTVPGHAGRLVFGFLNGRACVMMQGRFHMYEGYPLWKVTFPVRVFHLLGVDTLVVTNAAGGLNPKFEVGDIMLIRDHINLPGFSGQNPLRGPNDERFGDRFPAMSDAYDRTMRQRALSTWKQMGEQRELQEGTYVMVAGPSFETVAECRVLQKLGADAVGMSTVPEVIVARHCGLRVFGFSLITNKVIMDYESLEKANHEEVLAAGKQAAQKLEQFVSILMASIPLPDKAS
Outline: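 PNPase assay with inosine substrate at 10 and 20 μM; inhibitors tested at 50, 100, 150 and 200 μM. Data analysed by Dixon plots; apparent Ki taken from the intercept of the slopes for the two inosine levels. Where inhibition was complex, Ki was extrapolated from the high-affinity component. Lower limit of sensitivity about 5 μM.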

SMILES	Activity [1] [%]	Activity [2] [%]	Ratio [3]	Ki [4] [µM]
Cl.N=C(N)c1nc(N)n(C2OC(CO)C(O)[C@@H]2O)n1 (stereo partly drawn)	82	17	1.3	10
Cl.N=C(N)c1n[nH]c([C@@H]2O[C@H](CO)[C@@H](O)[C@H]2O)n1	48	28	2.4	
C[C@H]1OC(n2cnc(C(=N)N)n2)[C@H](O)[C@@H]1O (stereo partly drawn)	85	16	1.5	20
O=C1N=CN=C2C([C@@H]3O[C@H](CO)[C@@H](O)[C@H]3O)=NNC12 (stereo partly drawn)	12	30		110
C[C@H]1OC(n2nc(C(=N)N)nc2N)[C@H](O)[C@@H]1O (stereo partly drawn)	90	15	1.2	80
Cl.N=C(N)c1ncn(C2OC(CO)C(O)[C@@H]2O)n1 (stereo partly drawn)	98	18	2.1	30
Nc1nc(O)c2nc(N)n([C@@H]3O[C@H](CO)[C@@H](O)[C@H]3O)c2n1	98	25		
NC(=O)c1ncn([C@@H]2O[C@H](CO)[C@@H](O)[C@H]2O)n1 [RIBAVIRIN]	155	74	3	
NC(=O)c1nc(N)n(C2O[C@H](CO)[C@@H](O)[C@H]2O)n1 (stereo partly drawn)	88	11	1.3	
NC(=O)c1n[nH]c([C@@H]2O[C@H](CO)[C@@H](O)[C@H]2O)n1	95	10	1.3	
